Test results as given in ChEMBL document CHEMBL3407461 (J Med Chem, 2014).
Active and inactive are the calls of the source.

How the values were obtained:
[1] = biological target: T1, Adenosine receptor A3 (Mus musculus) (UniProt Q61618); test: Agonist activity at mouse A3 adenosine receptor expressed in HEK293 cells assessed as inhibition of forskolin-stimulated cAMP production after 15 mins relative to control; assay type: functional, cell-based
T1 sequence (whole entry): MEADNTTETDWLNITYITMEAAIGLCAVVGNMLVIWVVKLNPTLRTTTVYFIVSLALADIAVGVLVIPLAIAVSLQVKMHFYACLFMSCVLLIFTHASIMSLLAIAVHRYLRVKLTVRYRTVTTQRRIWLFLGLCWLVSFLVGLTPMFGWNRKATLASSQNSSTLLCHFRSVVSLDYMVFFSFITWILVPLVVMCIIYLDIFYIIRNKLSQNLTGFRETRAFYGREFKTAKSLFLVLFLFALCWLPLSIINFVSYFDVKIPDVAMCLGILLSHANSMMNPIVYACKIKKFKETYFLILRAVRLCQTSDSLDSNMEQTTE
Procedure, shortened: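 2 × 10^5 cells/tube, coincubated with forskolin 10 μM plus ligand for 15 min at 37 °C with shaking. Stopped with HCl. cAMP in supernatant measured by competitive binding.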

[2] = tested on: Mus musculus; test: Antinociceptive activity in chronic constriction injury neutropathic pain CD-1 mouse model assessed as time for peak protection at 3 umol/kg, po; assay type: functional
Procedure, shortened: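 Male CD-1 mice (25−30 g), chronic constriction injury of left sciatic nerve (Bennett model) under isoflurane. Dosed by gavage (3 μmol/kg, 0.2 mL) at peak mechano-allodynia on day 7; vehicle 10% DMSO in 0.5% methylcellulose. Paw withdrawal threshold (g) measured on the ipsilateral hind paw from 30 min to 5 h post dose. Expressed as % reversal, mean ± SEM over n animals.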

[3] = biological target: T2, Adenosine receptor A1 (Mus musculus) (UniProt Q60612); test: Displacement of [125I]I-AB-MECA from mouse A1 adenosine receptor expressed in HEK293 cells at 10 uM after 60 mins by liquid scintillation counting
T2 sequence (whole entry): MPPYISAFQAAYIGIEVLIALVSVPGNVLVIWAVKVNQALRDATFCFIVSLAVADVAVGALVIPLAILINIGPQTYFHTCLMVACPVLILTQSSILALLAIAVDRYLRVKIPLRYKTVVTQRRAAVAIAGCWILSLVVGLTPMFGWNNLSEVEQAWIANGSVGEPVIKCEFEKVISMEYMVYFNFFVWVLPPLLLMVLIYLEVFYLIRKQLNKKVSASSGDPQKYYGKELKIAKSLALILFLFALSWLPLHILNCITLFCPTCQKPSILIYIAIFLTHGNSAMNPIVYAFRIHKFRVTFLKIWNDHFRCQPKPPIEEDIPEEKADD

[4] = biological target: T3, Adenosine receptor A1 (Homo sapiens) (UniProt P30542); test: Displacement of [3H]R-PIA from human recombinant A1 adenosine receptor expressed in CHO cells at 10 uM after 60 mins by liquid scintillation counting; assay type: cell-based
T3 sequence (whole entry): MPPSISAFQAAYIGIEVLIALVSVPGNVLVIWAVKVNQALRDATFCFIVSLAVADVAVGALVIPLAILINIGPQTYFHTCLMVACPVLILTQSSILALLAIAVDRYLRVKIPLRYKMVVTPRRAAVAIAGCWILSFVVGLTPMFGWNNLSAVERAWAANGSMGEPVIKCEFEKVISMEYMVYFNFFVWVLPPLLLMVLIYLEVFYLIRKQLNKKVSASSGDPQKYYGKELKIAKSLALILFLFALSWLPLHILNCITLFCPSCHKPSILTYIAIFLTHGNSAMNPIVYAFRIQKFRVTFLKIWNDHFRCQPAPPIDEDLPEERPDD

[5] = biological target: Adenosine receptor A2a (Homo sapiens) (UniProt P29274); test: Displacement of [3H]CGS21680 from human recombinant A2A adenosine receptor expressed in HEK293 cells at 10 uM after 60 mins by liquid scintillation counting; assay type: cell-based
Chain of Adenosine receptor A2a (Homo sapiens) (P29274 whole entry): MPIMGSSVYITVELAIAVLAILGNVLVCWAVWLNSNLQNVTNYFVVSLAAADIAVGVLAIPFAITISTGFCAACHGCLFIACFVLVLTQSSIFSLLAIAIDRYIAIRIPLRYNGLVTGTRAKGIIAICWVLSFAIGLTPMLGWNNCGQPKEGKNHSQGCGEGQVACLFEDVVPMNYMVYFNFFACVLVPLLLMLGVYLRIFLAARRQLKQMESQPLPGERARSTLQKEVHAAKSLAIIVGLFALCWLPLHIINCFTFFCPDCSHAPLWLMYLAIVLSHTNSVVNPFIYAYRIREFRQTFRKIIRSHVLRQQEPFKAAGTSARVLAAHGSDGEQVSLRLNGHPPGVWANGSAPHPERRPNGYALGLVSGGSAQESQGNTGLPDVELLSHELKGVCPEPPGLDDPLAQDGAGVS

[6] = tested on: Mus musculus; test: Antinociceptive activity in chronic constriction injury neutropathic pain CD-1 mouse model assessed as maximum protection on ipsilateral hind paw at 3 umol/kg, po after 30 mins to 5 hrs post dose relative to control; assay type: functional; settings: CD-1, po
[7] = biological target: Adenosine receptor A2a (Mus musculus) (UniProt Q60613); test: Displacement of [3H]CGS21680 from mouse A2A adenosine receptor expressed in HEK293 cells at 10 uM after 60 mins by liquid scintillation counting; assay type: cell-based
Chain of Adenosine receptor A2a (Mus musculus) (Q60613 whole entry): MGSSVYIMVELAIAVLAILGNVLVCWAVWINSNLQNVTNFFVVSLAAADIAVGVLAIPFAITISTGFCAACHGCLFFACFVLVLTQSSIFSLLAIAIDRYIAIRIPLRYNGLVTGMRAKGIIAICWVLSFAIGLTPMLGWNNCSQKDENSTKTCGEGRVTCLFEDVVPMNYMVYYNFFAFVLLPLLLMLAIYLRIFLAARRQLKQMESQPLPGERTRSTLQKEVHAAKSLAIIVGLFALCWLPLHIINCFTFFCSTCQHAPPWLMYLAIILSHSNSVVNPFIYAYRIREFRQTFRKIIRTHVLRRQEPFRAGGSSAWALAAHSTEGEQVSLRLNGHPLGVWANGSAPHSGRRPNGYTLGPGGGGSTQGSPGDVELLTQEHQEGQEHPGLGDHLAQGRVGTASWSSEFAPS

[8] = tested on: Mus musculus; test: Antinociceptive activity in chronic constriction injury neutropathic pain CD-1 mouse model at 3 umol/kg, po after 3 hrs post dose relative to control; assay type: functional
[9] = biological target: hERG (KCNH2) (Homo sapiens, UniProt Q12809); test: Inhibition of human ERG at 10 uM by PDSP screening
Chain of hERG (KCNH2) (Q12809 whole entry): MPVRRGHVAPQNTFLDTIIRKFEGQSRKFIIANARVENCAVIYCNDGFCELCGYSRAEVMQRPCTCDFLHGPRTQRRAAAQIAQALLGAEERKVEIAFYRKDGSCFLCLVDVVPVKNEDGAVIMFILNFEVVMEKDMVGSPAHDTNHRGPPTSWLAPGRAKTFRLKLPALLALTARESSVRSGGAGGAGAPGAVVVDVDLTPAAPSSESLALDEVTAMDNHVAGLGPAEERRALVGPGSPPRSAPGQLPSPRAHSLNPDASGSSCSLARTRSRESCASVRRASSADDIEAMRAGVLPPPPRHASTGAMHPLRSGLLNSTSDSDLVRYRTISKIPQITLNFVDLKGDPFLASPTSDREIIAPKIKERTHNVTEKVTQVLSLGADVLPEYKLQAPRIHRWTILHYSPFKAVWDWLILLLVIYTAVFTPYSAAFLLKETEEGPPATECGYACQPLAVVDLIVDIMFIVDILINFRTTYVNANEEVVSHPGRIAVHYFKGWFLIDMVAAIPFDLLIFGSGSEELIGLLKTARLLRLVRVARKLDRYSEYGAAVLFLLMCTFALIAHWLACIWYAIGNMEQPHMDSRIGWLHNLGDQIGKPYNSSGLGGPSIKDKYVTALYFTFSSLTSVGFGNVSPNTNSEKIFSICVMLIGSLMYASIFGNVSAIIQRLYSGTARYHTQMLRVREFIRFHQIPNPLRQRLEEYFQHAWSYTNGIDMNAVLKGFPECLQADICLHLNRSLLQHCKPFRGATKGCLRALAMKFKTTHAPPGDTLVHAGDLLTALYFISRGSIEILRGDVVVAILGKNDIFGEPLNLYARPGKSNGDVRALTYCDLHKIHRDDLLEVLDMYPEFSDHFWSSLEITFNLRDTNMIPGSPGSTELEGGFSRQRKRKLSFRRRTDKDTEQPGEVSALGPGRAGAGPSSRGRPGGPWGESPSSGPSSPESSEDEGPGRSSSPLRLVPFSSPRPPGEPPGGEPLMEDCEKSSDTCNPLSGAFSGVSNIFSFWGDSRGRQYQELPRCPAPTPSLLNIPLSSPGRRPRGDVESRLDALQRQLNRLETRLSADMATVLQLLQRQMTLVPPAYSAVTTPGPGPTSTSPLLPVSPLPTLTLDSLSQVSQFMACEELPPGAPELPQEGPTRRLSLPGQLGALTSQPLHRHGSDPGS

[10] = Permeability across apical to basolateral side of human Caco2 cells expressing P-gp; assay type: ADME, cell-based; settings: caco-2
[11] = tested on: CHO; test: Selectivity ratio of Ki for mouse A3 adenosine receptor expressed in HEK293 cells to Ki for human recombinant A3 adenosine receptor expressed in CHO cells; assay type: cell-based
[12] = tested on: CHO; test: Selectivity ratio of IC50 for human ERG to IC50 for human recombinant A3 adenosine receptor expressed in CHO cells; assay type: cell-based
[13] = biological target: Voltage-gated inwardly rectifying potassium channel KCNH2 (Homo sapiens, UniProt Q12809); test: Inhibition of human ERG by PDSP screening
Chain of Voltage-gated inwardly rectifying potassium channel KCNH2 (Q12809 whole entry): as above

[14] = biological target: Adenosine receptor A3 (Mus musculus, UniProt Q61618); test: Displacement of [125I]I-AB-MECA from mouse A3 adenosine receptor expressed in HEK293 cells after 60 mins by liquid scintillation counting; assay type: cell-based
[15] = organism: Homo sapiens; test: Binding affinity to sigma2 receptor (unknown origin) by PDSP screening
[16] = biological target: Sigma non-opioid intracellular receptor 1 (Homo sapiens) (UniProt Q99720); test: Binding affinity to sigma1 receptor (unknown origin) by PDSP screening
Chain of Sigma non-opioid intracellular receptor 1 (Homo sapiens) (Q99720 whole entry): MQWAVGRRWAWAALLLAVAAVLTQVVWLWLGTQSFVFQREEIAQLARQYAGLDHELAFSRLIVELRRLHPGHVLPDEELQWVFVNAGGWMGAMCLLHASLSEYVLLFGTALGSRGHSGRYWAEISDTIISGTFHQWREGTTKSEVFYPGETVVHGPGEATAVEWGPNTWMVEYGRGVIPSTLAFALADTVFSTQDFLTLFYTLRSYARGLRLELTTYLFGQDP

[17] = biological target: Cytochrome P450 3A4 (Homo sapiens, UniProt P08684); test: Inhibition of CYP3A4 in human microsomes preincubated for 5 mins before substrate addition measured after 10 mins by LC/MS/MS analysis; assay type: ADME
Chain of Cytochrome P450 3A4 (P08684 whole entry): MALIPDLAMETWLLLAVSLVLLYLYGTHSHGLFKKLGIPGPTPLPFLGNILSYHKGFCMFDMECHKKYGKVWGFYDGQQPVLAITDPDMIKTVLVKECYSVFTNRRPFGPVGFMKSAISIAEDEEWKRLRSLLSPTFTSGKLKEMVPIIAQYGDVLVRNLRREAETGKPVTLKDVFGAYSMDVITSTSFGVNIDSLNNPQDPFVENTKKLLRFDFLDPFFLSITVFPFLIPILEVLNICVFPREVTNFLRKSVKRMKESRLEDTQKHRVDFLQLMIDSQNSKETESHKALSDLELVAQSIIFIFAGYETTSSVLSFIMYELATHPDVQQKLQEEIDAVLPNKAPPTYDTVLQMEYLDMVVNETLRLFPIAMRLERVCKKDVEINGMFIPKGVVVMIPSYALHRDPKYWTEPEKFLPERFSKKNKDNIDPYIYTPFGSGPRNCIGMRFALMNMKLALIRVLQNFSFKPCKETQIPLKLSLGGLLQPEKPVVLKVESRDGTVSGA

[18] = biological target: Cytochrome P450 2C9 (Homo sapiens, UniProt P11712); test: Inhibition of CYP2C9 in human microsomes preincubated for 5 mins before substrate addition measured after 10 mins by LC/MS/MS analysis; assay type: ADME
[19] = biological target: T4, Cytochrome P450 1A2 (Homo sapiens, UniProt P05177); test: Inhibition of CYP1A2 in human microsomes preincubated for 5 mins before substrate addition measured after 10 mins by LC/MS/MS analysis; assay type: ADME
T4 sequence (P05177 whole entry): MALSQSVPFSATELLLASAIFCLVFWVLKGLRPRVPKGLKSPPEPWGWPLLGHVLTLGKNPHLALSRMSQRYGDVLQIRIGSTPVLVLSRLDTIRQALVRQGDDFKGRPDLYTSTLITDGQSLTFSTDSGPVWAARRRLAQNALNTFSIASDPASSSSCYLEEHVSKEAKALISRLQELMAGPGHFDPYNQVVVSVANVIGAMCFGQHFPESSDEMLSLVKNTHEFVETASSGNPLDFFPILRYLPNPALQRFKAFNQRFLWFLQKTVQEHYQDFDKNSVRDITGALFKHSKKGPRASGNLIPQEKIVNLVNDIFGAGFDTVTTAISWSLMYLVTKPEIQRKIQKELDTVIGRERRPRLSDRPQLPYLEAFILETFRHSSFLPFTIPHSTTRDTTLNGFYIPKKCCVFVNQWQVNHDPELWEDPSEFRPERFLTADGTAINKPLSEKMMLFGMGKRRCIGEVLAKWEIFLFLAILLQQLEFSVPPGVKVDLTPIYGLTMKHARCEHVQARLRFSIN

[20] = biological target: Cytochrome P450 2D6 (Homo sapiens, UniProt P10635); test: Inhibition of CYP2D6 in human microsomes preincubated for 5 mins before substrate addition measured after 10 mins by LC/MS/MS analysis; assay type: ADME
Chain of Cytochrome P450 2D6 (P10635 whole entry): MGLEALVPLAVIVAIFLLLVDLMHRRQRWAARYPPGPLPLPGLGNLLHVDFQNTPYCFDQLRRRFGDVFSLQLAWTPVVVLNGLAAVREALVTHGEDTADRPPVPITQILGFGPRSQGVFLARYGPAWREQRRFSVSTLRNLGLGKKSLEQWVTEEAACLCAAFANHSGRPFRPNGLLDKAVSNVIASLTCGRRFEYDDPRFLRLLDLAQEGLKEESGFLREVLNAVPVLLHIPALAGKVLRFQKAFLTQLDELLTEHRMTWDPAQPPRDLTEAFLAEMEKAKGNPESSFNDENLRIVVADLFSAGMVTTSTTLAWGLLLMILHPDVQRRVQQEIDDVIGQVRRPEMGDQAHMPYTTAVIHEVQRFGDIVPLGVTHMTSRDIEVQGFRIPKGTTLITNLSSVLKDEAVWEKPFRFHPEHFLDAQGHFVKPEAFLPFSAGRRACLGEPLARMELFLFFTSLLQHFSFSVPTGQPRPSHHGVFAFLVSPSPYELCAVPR

[21] = biological target: Translocator protein (Homo sapiens) (UniProt P30536); test: Binding affinity to TSPO (unknown origin) by PDSP screening
Chain of Translocator protein (Homo sapiens) (P30536 whole entry): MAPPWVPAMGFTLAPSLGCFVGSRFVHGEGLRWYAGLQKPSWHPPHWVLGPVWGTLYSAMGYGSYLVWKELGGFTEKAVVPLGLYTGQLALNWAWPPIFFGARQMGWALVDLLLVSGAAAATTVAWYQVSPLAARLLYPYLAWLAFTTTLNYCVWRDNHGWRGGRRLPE

[22] = tested on: Liver microsome; test: Intrinsic clearance in human liver microsomes assessed per mg protein at 100 uM by LC-MS/MS analysis; assay type: ADME
[23] = biological target: Cytochrome P450 2C19 (Homo sapiens, UniProt P33261); test: Inhibition of CYP2C19 in human microsomes preincubated for 5 mins before substrate addition measured after 10 mins by LC/MS/MS analysis; assay type: ADME
Chain of Cytochrome P450 2C19 (P33261 whole entry): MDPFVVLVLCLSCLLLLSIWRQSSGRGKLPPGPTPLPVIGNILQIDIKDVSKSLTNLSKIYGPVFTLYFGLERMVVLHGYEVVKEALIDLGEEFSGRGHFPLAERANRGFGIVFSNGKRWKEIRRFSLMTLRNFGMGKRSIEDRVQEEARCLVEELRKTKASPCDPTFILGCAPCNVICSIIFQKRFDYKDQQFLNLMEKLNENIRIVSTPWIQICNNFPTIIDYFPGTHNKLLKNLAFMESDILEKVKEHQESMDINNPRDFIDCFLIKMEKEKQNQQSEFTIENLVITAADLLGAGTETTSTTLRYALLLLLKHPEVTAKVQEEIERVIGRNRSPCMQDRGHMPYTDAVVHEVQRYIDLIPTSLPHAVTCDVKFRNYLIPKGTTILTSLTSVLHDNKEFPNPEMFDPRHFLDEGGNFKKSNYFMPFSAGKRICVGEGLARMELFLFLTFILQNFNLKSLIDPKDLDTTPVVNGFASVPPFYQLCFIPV

CNC(=O)[C@@]12C[C@@H]1[C@@H](n1cnc3c(NC)nc(C#Cc4cccs4)nc31)[C@H](O)[C@@H]2O
Imax [1]: 28%
Time [2]: 1 h
inhibition [3]: 47%
inhibition [4]: 25%
inhibition [5]: 20%
Emax at 3 µmol/kg [6]: 100%
inhibition [7]: 3%

CNC(=O)[C@@]12C[C@@H]1[C@@H](n1cnc3c(NC)nc(C#Cc4ccco4)nc31)[C@H](O)[C@@H]2O
Activity [8]: 27.6%
Time [2]: 1 h
inhibition [3]: 59%
inhibition at 10 µM [9]: 21%
inhibition [4]: 30%
inhibition [5]: 18%
Emax at 3 µmol/kg [6]: 100%
permeability [10]: permeable
inhibition [7]: 17%

CNC(=O)[C@@]12C[C@@H]1[C@@H](n1cnc3c(NC)nc(C#Cc4nccs4)nc31)[C@H](O)[C@@H]2O
Activity [8]: 12.7%
Time [2]: 1 h
inhibition [4]: 31%
inhibition [5]: 8%
Emax at 3 µmol/kg [6]: 53.2%

CNC(=O)[C@@]12C[C@@H]1[C@@H](n1cnc3c(NC)nc(C#Cc4ccc(F)c(F)c4)nc31)[C@H](O)[C@@H]2O
Ratio Ki [11]: > 30
Ratio IC50 [12]: > 10000
Activity [8]: 28.7%
Time [2]: 1 h
IC50 [13]: 27 µM
Ki [14]: 86 nM
Emax at 3 µmol/kg [6]: 99%

CNC(=O)[C@@]12C[C@@H]1[C@@H](n1cnc3c(NC)nc(C#Cc4ccc(Cl)s4)nc31)[C@H](O)[C@@H]2O
Activity [15]: Active
Imax [1]: 35%
Activity [8]: 82.8%
Time [2]: 0.5 h
IC50 [13]: 12.9 µM
inhibition [3]: 38%
Activity [16]: Active
IC50 [17]: > 10 µM
inhibition [4]: 6%
inhibition [5]: 24%
IC50 [18]: > 10 µM
Emax at 3 µmol/kg [6]: 93.3%
IC50 [19]: > 10 µM
permeability [10]: permeable
IC50 [20]: > 10 µM
Activity [21]: Active
CLH [22]: 3.69 µL/min
IC50 [23]: > 10 µM
inhibition [7]: 7%

CNC(=O)[C@@]12C[C@@H]1[C@@H](n1cnc3c(NC)nc(C#Cc4cccc(F)c4)nc31)[C@H](O)[C@@H]2O
Activity [8]: 12.4%
Time [2]: 1 h
inhibition [4]: 14%
Emax at 3 µmol/kg [6]: 46.3%

CNC(=O)[C@@]12C[C@@H]1[C@@H](n1cnc3c(NC)nc(C#Cc4ccccc4Cl)nc31)[C@H](O)[C@@H]2O
Ratio Ki [11]: > 30
Activity [8]: 10.6%
Time [2]: 0.5 h
inhibition [4]: 22%
Emax at 3 µmol/kg [6]: 27.5%

CNC(=O)[C@@]12C[C@@H]1[C@@H](n1cnc3c(NC)nc(C#Cc4ccc(F)cc4)nc31)[C@H](O)[C@@H]2O
Ratio Ki [11]: > 30
Activity [8]: 10.4%
Time [2]: 1 h
inhibition [4]: 27%
Emax at 3 µmol/kg [6]: 72%

CNC(=O)[C@@]12C[C@@H]1[C@@H](n1cnc3c(NC)nc(C#Cc4ccccc4F)nc31)[C@H](O)[C@@H]2O
Activity [8]: 9.8%
Time [2]: 0.5 h
inhibition [4]: 20%
Emax at 3 µmol/kg [6]: 56%

CNC(=O)[C@@]12C[C@@H]1[C@@H](n1cnc3c(NC)nc(C#Cc4ccc(-c5ccccc5)cc4)nc31)[C@H](O)[C@@H]2O
Activity [8]: 14.3%
Time [2]: 1 h
inhibition [4]: 18%
inhibition [5]: 21%
Emax at 3 µmol/kg [6]: 57.7%

CNC(=O)[C@@]12C[C@@H]1[C@@H](n1cnc3c(NCc4cccc(Cl)c4)nc(C#Cc4ccc(F)c(F)c4)nc31)[C@H](O)[C@@H]2O
Activity [8]: 23.7%
Time [2]: 1 h
IC50 [13]: 12.2 µM
inhibition [3]: 16%

CNC(=O)[C@@]12C[C@@H]1[C@@H](n1cnc3c(NC)nc(C#Cc4ccc(Cl)cc4)nc31)[C@H](O)[C@@H]2O
Activity [8]: 4.6%
Time [2]: 0.5 h
inhibition [4]: 13%
Emax at 3 µmol/kg [6]: 40.4%

CNC(=O)[C@@]12C[C@@H]1[C@@H](n1cnc3c(NC)nc(C#Cc4cnccn4)nc31)[C@H](O)[C@@H]2O
Imax [1]: 30%
Time [2]: 1 h
IC50 [17]: > 10 µM
inhibition [4]: 37%
inhibition [5]: 25%
IC50 [18]: > 10 µM
Emax at 3 µmol/kg [6]: 100%
IC50 [19]: > 10 µM
permeability [10]: impermeable
IC50 [20]: > 10 µM
CLH [22]: 2.99 µL/min
IC50 [23]: > 10 µM
inhibition [7]: 12%

CNC(=O)[C@@]12C[C@@H]1[C@@H](n1cnc3c(NC)nc(C#CC4CC4)nc31)[C@H](O)[C@@H]2O
Activity [8]: 19.1%
Time [2]: 1 h
inhibition [4]: 38%
inhibition [5]: 15%
Emax at 3 µmol/kg [6]: 54.6%

CNC(=O)[C@@]12C[C@@H]1[C@@H](n1cnc3c(NC)nc(C#Cc4cnn(C)c4)nc31)[C@H](O)[C@@H]2O
Time [2]: 1 h
inhibition [3]: 72%
inhibition at 10 µM [9]: 28%
inhibition [4]: 35%
inhibition [5]: 12%
Emax at 3 µmol/kg [6]: 87.3%
inhibition [7]: 16%
